Laboratory results from paper PMC4688279 (Prostaglandins & other lipid mediators, 2015).
Values joined by “and” are separate entries in the source; they are usually repeats but may differ in a detail not shown here. Equal entries are not always repeated. Where two headings read alike, the source gives them in different places.

Tests used:
Caco-2 cells = experiment: Caco-2 transwell model of in vitro intestinal absorption; assay type: in vitro ADME, human; conditions: after 6 hours of incubation
primary rat hepatocytes = experiment: Metabolic stability in primary rat hepatocytes; assay type: in vitro ADME; conditions: for initially added TPPU remaining intact: after 20 hours, n=6
Method in brief: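 Rat hepatocytes were isolated by portal-vein perfusion with oxygenated 2 mM EDTA buffer (37°C, 40 mL/min, 45 min), then purified on a 58% Percoll gradient (800 × g, 5 min). 1×10^5 cells were plated and allowed to attach for 4 h. Test compound (1 or 10 μM) was added in DMEM, 0.1% DMSO final; n=6. One medium aliquot was frozen directly. The other was deconjugated with glucuronidase (10.000 U/mL) and sulfatase (700 U/mL) in acetate buffer, pH 5.0, for 24 h.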

[1] = Chemical stability of TPPU in drinking water; assay type: physicochemical; conditions: 0.2% PEG400 in water, 8 days, plastic water bottles
[2] = assay type: in vivo; conditions: rat
mice sEH = conditions: read-out: IC50 sEH; cited from earlier work
[3] = mice, cited from earlier work; for Cmax: read-out: Cmax in blood
[4] = mice, three weeks drinking water, cited from earlier work
[5] = cynomolgus monkeys, single oral dose 0.3 mg/kg; cited from earlier work
human sEH = conditions: read-out: IC50 sEH; cited from earlier work
rat sEH = conditions: read-out: IC50 sEH; cited from earlier work

Question: With `CCC(=O)N1CCC(NC(=O)Nc2ccc(OC(F)(F)F)cc2)CC1` [TPPU] as the molecule, how does the “added amount detected on the basolateral side” value (Caco-2 cells) read?
Answer: 66%

Question: What about the “recovery of TPPU after glucuronidase/sulfatase treatment of the medium” value (primary rat hepatocytes; 1 μM TPPU) of the same molecule?
Answer: 93 ± 9.3%

Question: And the “initially added TPPU remaining intact” value (primary rat hepatocytes; 1 μM TPPU)?
Answer: 87 ± 3.5%

Question: What about the “recovery of TPPU after glucuronidase/sulfatase treatment of the medium” value (primary rat hepatocytes; 10 μM TPPU) of the same molecule?
Answer: 90 ± 5.9%

Question: What about the “initially added TPPU remaining intact” value (primary rat hepatocytes; 10 μM TPPU) of the same molecule?
Answer: 90 ± 1.6% and 90%

Question: What about the “recovery in drinking water (chemical stability)” value ([1]; 0.2 mg/L) of the same molecule?
Answer: 103 ± 3.2%

Question: What about the “recovery in drinking water (chemical stability)” value ([1]; 10 mg/L) of the same molecule?
Answer: 109 ± 4.9%

Question: What about the distribution into brain ([2]; drinking water, day 8) of the same molecule?
Answer: A significant portion also crosses the blood brain barrier

Question: And the “liver tissue level in comparison to heart tissue” value ([2]; group with the highest TPPU concentration, day 8)?
Answer: about 3.5 fold

Question: What about the IC50 (mice sEH) of the same molecule?
Answer: 6 nM

Question: And the bioavailability ([3]; oral gavage 0.1–3 mg/kg, based on AUC)?
Answer: 31–41%

Question: What about the Cmax ([3]; single dose p.o. 0.1 mg/kg) of the same molecule?
Answer: 270 nM

Question: What about the Cmax ([3]; single dose p.o. 0.3 mg/kg) of the same molecule?
Answer: 1700 nM

Question: What about the plasma level ([4]; 0.2 mg/kg BW daily) of the same molecule?
Answer: 610 ± 130 nM

Question: What about the plasma level ([4]; 0.6 mg/kg BW daily) of the same molecule?
Answer: 1800 ± 445 nM

Question: And the Cmax [5]?
Answer: 700 ± 600 nM

Question: And the IC50 (rat sEH)?
Answer: […]
